Test results: ChEMBL document CHEMBL1122000 (J Med Chem, 1982)

How the values were obtained:
[1] = Partition coefficient (logP); format: physicochemical; settings: octanol/water
Mus musculus [2] = species on record: Mus musculus; assay: Concentration required for antagonistic activity of Met-enkephalin in the mouse vas deferens at the dose ratio of 2.; format: functional
Mus musculus [3] = species on record: Mus musculus; assay: Concentration required for antagonistic activity of normorphine in the mouse vas deferens at the dose ratio of 2.; format: functional
Rattus norvegicus [4] = assay: Antagonistic potency of compound after oral administration in rats; format: functional
Procedure, shortened: (§1)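 Rats, 10 animals per dose level. Drugs were given as bases in saline vehicle, sc or orally. Antagonist activity was read in the hot-water tail-flick test. AD50 values were reported with limits.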

Rattus norvegicus [5] = assay: (§2) Antagonistic potency of compound after subcutaneous administration in rats; format: functional; procedure, shortened: as §1
Rattus norvegicus [6] = assay: as §2; format: functional; remark: listed apart in the source
Rattus norvegicus [7] = species on record: Rattus norvegicus; assay: Duration of action of compound was determined at the AD99 dose level in rats; format: functional
Procedure, shortened: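 Rats, 10 per dose level; bases in saline vehicle given sc. Antagonism was followed in the hot-water tail-flick test at the AD99 dose, which was extrapolated from AD50 values. Duration of action is given in hours.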

Opioid receptor [8] = target: T1, Opioid receptor (Rattus norvegicus, UniProt P33533+P34975+P33535); assay: Inhibition of stereospecific [3H]diprenorphine binding to opioid receptors of rat brain homogenates by 50% in the absence of Na
Opioid receptor [9] = target: T1, Opioid receptor; assay: Inhibition of stereospecific [3H]diprenorphine binding to opioid receptors of rat brain homogenates by 50% in the presence of Na
[10] = In vitro narcotic agonist potency of compound as ratio to normorphine (=1) was assessed in mouse vas deferens; format: functional
Mus musculus [11] = species on record: Mus musculus; assay: Concentration required for antagonistic activity of Met-enkephalin in the mouse vas deferens at the dose ratio of 2; format: functional

Compound | logP ([1]; read-out: logP) | Concentration (Mus musculus [2]) | Concentration (Mus musculus [3]) | AD50 (Rattus norvegicus [4]) | AD50 (Rattus norvegicus [5]) | AD99 (Rattus norvegicus [6]) | Duration (Rattus norvegicus [7]) | IC50 (Opioid receptor [8]) | IC50 (Opioid receptor [9]) | Potency ratio [10] | Concentration (Mus musculus [11]) | logP [1]
C=CCN1CC[C@]23c4c5ccc(O)c4O[C@H]2C(=O)CC[C@@]3(OCC)C1C5 | 3.05 | 7.9 ng/mL | 0.33 ng/mL | 3.8 mg/kg | 0.034 mg/kg | 0.14 mg/kg | 6 h | – | – | – | – | –
CO[C@@]12CCC(=O)[C@@H]3Oc4c(O)ccc5c4[C@@]31CCN(CC1CC1)[C@@H]2C5 | 3.05 | 11.5 ng/mL | 0.26 ng/mL | 4.4 mg/kg | 0.019 mg/kg | 0.25 mg/kg | 8 h | 0.018 µM | 0.016 µM | <0.063 | – | –
C=CCN1CC[C@]23c4c5ccc(O)c4O[C@H]2C(=O)CC[C@@]3(OC)C1C5 | 2.52 | – | 0.46 ng/mL | >30 mg/kg | 0.041 mg/kg | 0.15 mg/kg | 4 h | – | – | – | 7.3 ng/mL | –
O=C1CC[C@@]2(O)[C@H]3Cc4ccc(O)c5c4[C@@]2(CCN3CC2CC2)[C@H]1O5 [NALTREXONE] | – | 9 ng/mL | 0.165 ng/mL | 1.35 mg/kg | 0.009 mg/kg | 0.05 mg/kg | 5 h | – | – | – | – | 3.047
CCO[C@@]12CCC(=O)[C@@H]3Oc4c(O)ccc5c4[C@@]31CCN(CC1CC1)C2C5 | 3.58 | 4.1 ng/mL | 0.07 ng/mL | 1.5 mg/kg | 0.005 mg/kg | 0.14 mg/kg | 4 h | 0.008 µM | 0.0038 µM | <0.12 | – | –
C=CCN1CC[C@]23c4c5ccc(O)c4O[C@H]2C(=O)CC[C@@]3(O)[C@H]1C5 [NALOXONE] | 1.91 | 10.1 ng/mL | 0.51 ng/mL | 13 mg/kg | 0.023 mg/kg | 0.1 mg/kg | 3 h | – | – | – | – | –
